Results as given in ChEMBL document CHEMBL1795297, “Design, synthesis and molecular docking studies of novel triazole as antifungal agent” (2011).
Converted amounts (≈) assume the structure as drawn.

How the values were obtained:
Format in all cases: functional
Candida tropicalis = experiment: Antifungal activity against Candida tropicalis clinical isolate by micro-broth dilution method
Procedure, shortened: (§1)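 Clinical isolate. MIC by broth microdilution following the NCCLS M27-A2 reference method for yeasts. Compounds were dissolved in DMSO, serially diluted in growth medium, inoculated and incubated at 35 °C. MIC80 is the first well with about 80% less growth than the drug-free well. Each test was run three times and the mean of replicates reported.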

Aspergillus fumigatus = experiment: Antifungal activity against Aspergillus fumigatus clinical isolate by micro-broth dilution method; procedure, shortened: as §1
Candida parapsilosis = experiment: Antifungal activity against Candida parapsilosis clinical isolate by micro-broth dilution method; conditions: Lodderomyces parapsilosis; procedure, shortened: as §1
Candida albicans = experiment: Antifungal activity against Candida albicans ATCC Y0109 after 24 hrs by micro-broth dilution method; conditions: ATCC Y0109, 24 h
Procedure, shortened: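 ATCC quality-control strain, tested in every assay. NCCLS M27-A2 broth microdilution. Compounds were dissolved in DMSO, serially diluted in growth medium, inoculated and incubated at 35 °C, with growth read at 24 h. MIC80 is the first well with about 80% growth reduction relative to the drug-free control. Each test was run three times and the mean of replicates taken.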

Trichophyton rubrum = experiment: Antifungal activity against Trichophyton rubrum clinical isolate by micro-broth dilution method; procedure, shortened: as §1
Nannizzia gypsea = experiment: Antifungal activity against Microsporum gypseum clinical isolate by micro-broth dilution method; procedure, shortened: as §1
[1] = Antifungal activity against Fonsecaea compacta clinical isolate by micro-broth dilution method; procedure, shortened: as §1
Cryptococcus neoformans = experiment: Antifungal activity against Cryptococcus neoformans ATCC BLS108 after 72 hrs by micro-broth dilution method; conditions: ATCC BLS108, 72 h
Procedure, shortened: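 Quality-control ATCC strain included in each assay. Microbroth dilution per NCCLS M27-A2. DMSO-dissolved compounds were serially diluted in growth medium, inoculated and held at 35 °C, with MIC read at 72 h. MIC80 is the first well showing about 80% growth reduction versus the drug-free well. Tests were done in triplicate and the mean reported.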

| SMILES | MIC80 (Candida tropicalis) [µg/mL] | MIC80 (Aspergillus fumigatus) [µg/mL] | MIC80 (Candida parapsilosis) [µg/mL] | MIC80 (Candida albicans) [µg/mL] | MIC80 (Trichophyton rubrum) [µg/mL] | MIC80 (Nannizzia gypsea) [µg/mL] | MIC80 [1] [µg/mL] | MIC80 (Cryptococcus neoformans) [µg/mL] |
| --- | --- | --- | --- | --- | --- | --- | --- | --- |
| CCCCCC(=O)Nc1ccc(N2CCN(CC(O)(Cn3cncn3)c3ccc(F)cc3F)CC2)c(C(F)(F)F)c1 (configuration not stated) | 4 (≈ 6.89 µM) | 64 (≈ 110 µM) | 1 (≈ 1.72 µM) | 1 (≈ 1.72 µM) | 4 (≈ 6.89 µM) | 4 (≈ 6.89 µM) | 16 (≈ 27.6 µM) | 1 (≈ 1.72 µM) |
| O=C(Nc1ccc(N2CCN(CC(O)(Cn3cncn3)c3ccc(F)cc3F)CC2)c(C(F)(F)F)c1)c1cccc(C(F)(F)F)c1 (configuration not stated) | – | 16 (≈ 24.4 µM) | – | 0.0625 (≈ 0.0955 µM) | – | – | – | 0.0625 (≈ 0.0955 µM) |
| CCCC(=O)Nc1ccc(N2CCN(CC(O)(Cn3cncn3)c3ccc(F)cc3F)CC2)c(C(F)(F)F)c1 (configuration not stated) | 1 (≈ 1.81 µM) | > 64 | 0.25 (≈ 0.452 µM) | 1 (≈ 1.81 µM) | 4 (≈ 7.24 µM) | 1 (≈ 1.81 µM) | 4 (≈ 7.24 µM) | 1 (≈ 1.81 µM) |
| O=C(/C=C/c1ccc(Br)cc1)Nc1ccc(N2CCN(CC(O)(Cn3cncn3)c3ccc(F)cc3F)CC2)c(C(F)(F)F)c1 (configuration not stated) | – | 1 (≈ 1.45 µM) | – | 1 (≈ 1.45 µM) | – | – | – | 0.25 (≈ 0.362 µM) |
| CC(C)(C)C(=O)Nc1ccc(N2CCN(CC(O)(Cn3cncn3)c3ccc(F)cc3F)CC2)c(C(F)(F)F)c1 (configuration not stated) | 1 (≈ 1.76 µM) | > 64 | 1 (≈ 1.76 µM) | 0.25 (≈ 0.441 µM) | 4 (≈ 7.06 µM) | 0.25 (≈ 0.441 µM) | 4 (≈ 7.06 µM) | 1 (≈ 1.76 µM) |
| O=C(/C=C/c1ccc([N+](=O)[O-])cc1)Nc1ccc(N2CCN(CC(O)(Cn3cncn3)c3ccc(F)cc3F)CC2)c(C(F)(F)F)c1 (configuration not stated) | – | 4 (≈ 6.08 µM) | – | 0.0156 (≈ 0.0237 µM) | – | – | – | 0.25 (≈ 0.38 µM) |
| CCCCC(=O)Nc1ccc(N2CCN(CC(O)(Cn3cncn3)c3ccc(F)cc3F)CC2)c(C(F)(F)F)c1 (configuration not stated) | 1 (≈ 1.76 µM) | > 64 | 0.25 (≈ 0.441 µM) | 1 (≈ 1.76 µM) | 4 (≈ 7.06 µM) | 4 (≈ 7.06 µM) | 4 (≈ 7.06 µM) | 4 (≈ 7.06 µM) |
| O=C(Nc1ccc(N2CCN(CC(O)(Cn3cncn3)c3ccc(F)cc3F)CC2)c(C(F)(F)F)c1)c1ccc(F)cc1 (configuration not stated) | 1 (≈ 1.65 µM) | 4 (≈ 6.62 µM) | 0.25 (≈ 0.414 µM) | 4 (≈ 6.62 µM) | 4 (≈ 6.62 µM) | 1 (≈ 1.65 µM) | 4 (≈ 6.62 µM) | 16 (≈ 26.5 µM) |
| C[C@@H](c1ncncc1F)[C@](O)(Cn1cncn1)c1ccc(F)cc1F [VORICONAZOLE] | 0.25 (≈ 0.716 µM) | 1 (≈ 2.86 µM) | 1 (≈ 2.86 µM) | 0.0156 (≈ 0.0447 µM) | 0.0039 (≈ 0.0112 µM) | 0.0039 (≈ 0.0112 µM) | 0.0156 (≈ 0.0447 µM) | 0.0156 (≈ 0.0447 µM) |
| COc1ccc(C(=O)Nc2ccc(N3CCN(CC(O)(Cn4cncn4)c4ccc(F)cc4F)CC3)c(C(F)(F)F)c2)cc1 (configuration not stated) | 1 (≈ 1.62 µM) | 4 (≈ 6.49 µM) | 1 (≈ 1.62 µM) | 1 (≈ 1.62 µM) | 1 (≈ 1.62 µM) | 1 (≈ 1.62 µM) | 16 (≈ 25.9 µM) | 1 (≈ 1.62 µM) |
| Cc1ccc(/C=C/C(=O)Nc2ccc(N3CCN(CC(O)(Cn4cncn4)c4ccc(F)cc4F)CC3)c(C(F)(F)F)c2)cc1 (configuration not stated) | – | 4 (≈ 6.38 µM) | – | 0.25 (≈ 0.399 µM) | – | – | – | 1 (≈ 1.6 µM) |
| O=C(Nc1ccc(N2CCN(CC(O)(Cn3cncn3)c3ccc(F)cc3F)CC2)c(C(F)(F)F)c1)c1ccc(OC(F)(F)F)cc1 (configuration not stated) | 4 (≈ 5.97 µM) | 64 (≈ 95.4 µM) | 4 (≈ 5.97 µM) | 16 (≈ 23.9 µM) | 16 (≈ 23.9 µM) | 4 (≈ 5.97 µM) | 16 (≈ 23.9 µM) | 16 (≈ 23.9 µM) |
| O=C(Nc1ccc(N2CCN(CC(O)(Cn3cncn3)c3ccc(F)cc3F)CC2)c(C(F)(F)F)c1)c1ccc(Cl)cc1Cl (configuration not stated) | – | 0.25 (≈ 0.381 µM) | – | 0.25 (≈ 0.381 µM) | – | – | – | 0.25 (≈ 0.381 µM) |
| COc1ccc(/C=C/C(=O)Nc2ccc(N3CCN(CC(O)(Cn4cncn4)c4ccc(F)cc4F)CC3)c(C(F)(F)F)c2)cc1OC (configuration not stated) | – | 4 (≈ 5.95 µM) | – | 1 (≈ 1.49 µM) | – | – | – | 1 (≈ 1.49 µM) |
| O=C(/C=C/c1ccco1)Nc1ccc(N2CCN(CC(O)(Cn3cncn3)c3ccc(F)cc3F)CC2)c(C(F)(F)F)c1 (configuration not stated) | – | 4 (≈ 6.64 µM) | – | 0.25 (≈ 0.415 µM) | – | – | – | 0.25 (≈ 0.415 µM) |
| O=C(/C=C/c1ccc(Cl)cc1)Nc1ccc(N2CCN(CC(O)(Cn3cncn3)c3ccc(F)cc3F)CC2)c(C(F)(F)F)c1 (configuration not stated) | – | 1 (≈ 1.55 µM) | – | 1 (≈ 1.55 µM) | – | – | – | 0.25 (≈ 0.386 µM) |
| CCc1ccc(C(=O)Nc2ccc(N3CCN(CC(O)(Cn4cncn4)c4ccc(F)cc4F)CC3)c(C(F)(F)F)c2)cc1 (configuration not stated) | – | 4 (≈ 6.51 µM) | – | 0.25 (≈ 0.407 µM) | – | – | – | 0.0625 (≈ 0.102 µM) |
| O=C(Nc1ccc(N2CCN(CC(O)(Cn3cncn3)c3ccc(F)cc3F)CC2)c(C(F)(F)F)c1)c1ccncc1 (configuration not stated) | – | 1 (≈ 1.7 µM) | – | 0.0625 (≈ 0.106 µM) | – | – | – | 0.25 (≈ 0.425 µM) |
| O=C(/C=C/c1ccccc1Cl)Nc1ccc(N2CCN(CC(O)(Cn3cncn3)c3ccc(F)cc3F)CC2)c(C(F)(F)F)c1 (configuration not stated) | – | 4 (≈ 6.18 µM) | – | 0.0625 (≈ 0.0966 µM) | – | – | – | 0.25 (≈ 0.386 µM) |
